The source of these data is PMC2755653 (Journal of pharmaceutical sciences, 2009).

For series [1], the system named is MDCKII-WT cells. Put plainly: Cellular accumulation of radiolabeled drug in MDCKII-WT cell monolayers. Format: cell-based, canine. Conditions: for increase in cellular accumulation compared to control: 0.03% w/w Pluronic P85 (CMC).
In series [2] the target is P-gp (Homo sapiens, UniProt P08183). Description: Cellular accumulation of radiolabeled drug in MDCKII-MDR1 cell monolayers. Format: cell-based. Conditions: for change in cellular accumulation at Pluronic P85 concentrations above the CMC / change in cellular accumulation with Pluronic P85 up to the CMC / cellular accumulation at 0.5% w/w P85 versus control without P85 / increase in cellular accumulation compared to control: MDR1 cells; for (WT/MDR1) accumulation ratio: nelfinavir.
P-gp, sequence (P08183 whole entry): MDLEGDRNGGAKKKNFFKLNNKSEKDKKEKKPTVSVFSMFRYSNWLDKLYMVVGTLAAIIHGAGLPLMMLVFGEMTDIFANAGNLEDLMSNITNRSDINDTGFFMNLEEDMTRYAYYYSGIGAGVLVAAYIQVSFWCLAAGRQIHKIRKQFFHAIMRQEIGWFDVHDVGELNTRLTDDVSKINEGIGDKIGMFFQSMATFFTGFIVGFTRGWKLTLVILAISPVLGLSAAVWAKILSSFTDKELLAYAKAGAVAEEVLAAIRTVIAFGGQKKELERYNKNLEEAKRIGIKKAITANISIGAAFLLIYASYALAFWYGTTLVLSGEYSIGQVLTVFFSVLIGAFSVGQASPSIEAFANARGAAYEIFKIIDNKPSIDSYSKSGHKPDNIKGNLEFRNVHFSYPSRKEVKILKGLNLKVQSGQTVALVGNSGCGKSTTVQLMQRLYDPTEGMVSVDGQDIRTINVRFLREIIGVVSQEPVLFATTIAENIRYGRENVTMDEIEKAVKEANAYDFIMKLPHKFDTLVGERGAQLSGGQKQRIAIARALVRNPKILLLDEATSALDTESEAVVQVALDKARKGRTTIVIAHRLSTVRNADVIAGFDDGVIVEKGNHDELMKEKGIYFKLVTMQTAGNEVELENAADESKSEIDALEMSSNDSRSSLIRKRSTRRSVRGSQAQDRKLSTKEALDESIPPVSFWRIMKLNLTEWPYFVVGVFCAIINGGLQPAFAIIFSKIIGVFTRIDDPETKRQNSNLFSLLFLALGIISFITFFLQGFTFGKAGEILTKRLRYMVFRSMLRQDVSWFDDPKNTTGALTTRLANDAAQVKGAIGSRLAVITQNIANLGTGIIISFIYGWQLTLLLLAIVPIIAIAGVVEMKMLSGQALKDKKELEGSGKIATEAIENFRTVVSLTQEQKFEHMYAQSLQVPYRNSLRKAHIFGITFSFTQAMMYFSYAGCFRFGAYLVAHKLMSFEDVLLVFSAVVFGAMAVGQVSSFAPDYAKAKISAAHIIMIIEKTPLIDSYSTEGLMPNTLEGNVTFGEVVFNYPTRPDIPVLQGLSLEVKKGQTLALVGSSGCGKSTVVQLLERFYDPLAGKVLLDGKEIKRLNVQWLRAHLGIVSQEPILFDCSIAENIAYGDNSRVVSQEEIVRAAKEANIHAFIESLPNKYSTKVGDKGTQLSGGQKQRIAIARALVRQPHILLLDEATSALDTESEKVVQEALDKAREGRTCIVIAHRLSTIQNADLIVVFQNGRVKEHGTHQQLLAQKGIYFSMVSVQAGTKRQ

Series [3] is described as follows: Cell-free equilibrium dialysis with Pluronic P85. Type of series: physicochemical. Conditions: for time to equilibrium: equilibrium dialysis, MWCO 50,000 membrane, 37°C. The procedure, abridged:
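Two-chamber dialysis across a 50,000 Da MWCO membrane at 37°C, stirred, in pH 7.4 HEPES/bicarbonate buffer. Radiolabeled test compound was in the donor and buffer in the receiver. Below CMC, P85 was on both sides. For micellar levels, the receiver held 0.025% w/w and the donor target plus 0.005% w/w. Free fraction was receiver/donor concentration; a transfer-rate model was fitted.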

The conditions of series [4]: cited from earlier work.
Where [5] appears, read: at the CMC of Pluronic P85 (0.03% w/w; printed 0.035% w/w for nelfinavir).

Take `COc1cc2c(cc1OC)CN(CCc1ccc(NC(=O)c3cccc4c(=O)c5cccc(OC)c5[nH]c34)cc1)CC2` [GF120918]: in series [1] (highest concentration of GF120918 used), the “increase in nelfinavir accumulation compared to control” value is 5 fold. In addition, the “Emax (maximal effect on nelfinavir accumulation)” value in series [1] (sigmoid Emax model, mean ± SE) was 4.76 ± 0.2 DPM normalized to stock / mg protein.

Regarding `Nc1nc(NC2CC2)c2ncn([C@H]3C=C[C@@H](CO)C3)c2n1` [abacavir], the “change in cellular accumulation at Pluronic P85 concentrations above the CMC” value in series [1] and in series [2] was “significant decline” each time. Further, the “change in cellular accumulation with Pluronic P85 up to the CMC” value (“change in cellular accumulation … to the CMC” for short) is “no significant increase” in series [1] and “significant increase” in series [2]. Also, the “drug associated with the micelles” value in series [3] (0.5% w/w Pluronic P85) is listed as “roughly 10%”. In addition, the equilibrium free fraction in series [3] (0.5% w/w Pluronic P85) was determined as 0.871 ± 0.095; in series [3] (absence of Pluronic P85), 1.057 ± 0.212; in series [3] (setting [5]), 0.984 ± 0.083. Also, in series [3], the time to equilibrium is given as ~ 20 hrs.

For `OC[C@@H](O)[C@@H](O)[C@H](O)[C@H](O)CO` [mannitol], the “change in cellular accumulation at Pluronic P85 concentrations above the CMC” value in series [1] and in series [2] was “no effect” in each case. Also, the equilibrium free fraction in series [3] (0.1% w/w Pluronic P85) was determined as 0.968 ± 0.04; in series [3] (absence of Pluronic P85), 0.994 ± 0.06. The time to equilibrium in series [3] is on record as ~ 15 hrs.

Take `Cc1c(O)cccc1C(=O)N[C@@H](CSc1ccccc1)[C@H](O)CN1C[C@H]2CCCC[C@H]2C[C@H]1C(=O)NC(C)(C)C` [nelfinavir]: the “cellular accumulation at 0.5% w/w P85 versus control without P85” value is “significantly lower than WT control” in series [1] and “not statistically different” in series [2]. In addition, the “change in cellular accumulation at Pluronic P85 concentrations above the CMC” value in series [1] and in series [2] was “decreased significantly” throughout. The “change in cellular accumulation … to the CMC” value in series [1] is given as “no statistically significant enhancement”; in series [2], “increased significantly”. Besides, the “increase in cellular accumulation compared to control” value came to 1.3 fold in series [1] and 6 fold in series [2] (0.03% w/w Pluronic P85). Further, the “(WT/MDR1) accumulation ratio” value in series [2] (0.03% w/w P85) came to 1.4; in series [2] (0.5% w/w P85 (highest dose)), 1.23; in series [2] (absence of P85, 3 h accumulation) it was 6. Moreover, the drug free in series [3] (0.1% w/w Pluronic P85) turned out to be 20%; in series [3] (0.5% w/w Pluronic P85) it was 5%. Further, the equilibrium free fraction was found to be 0.194 ± 0.02 in series [3] (0.1% w/w Pluronic P85), 0.953 ± 0.109 in series [3] (absence of Pluronic P85) and 0.941 ± 0.045 in series [3] (setting [5]). The time to equilibrium in series [3] is on record as ~ 50 hrs.

Turning to `CC(C)(C)NC(=O)[C@@H]1C[C@@H]2CCCC[C@@H]2CN1C[C@@H](O)[C@H](Cc1ccccc1)NC(=O)[C@H](CC(N)=O)NC(=O)c1ccc2ccccc2n1` [saquinavir], in series [1], the “cellular accumulation at 0.5% w/w P85 versus control without P85” value is recorded as “not significantly different”, the “change in cellular accumulation at Pluronic P85 concentrations above the CMC” value is on record as “decline in accumulation” and the “change in cellular accumulation … to the CMC” value is listed as “significant increase in accumulation”. For the same molecule, in series [2], the “cellular accumulation at 0.5% w/w P85 versus control without P85” value was “not significantly different”, the “change in cellular accumulation at Pluronic P85 concentrations above the CMC” value was “decline in accumulation” and the “change in cellular accumulation … to the CMC” value is on record as “significant increase in accumulation”. For the same molecule, in series [3] (0.5% w/w Pluronic P85), the drug free is recorded as 7% and the equilibrium free fraction is 0.068 ± 0.007. Further, the equilibrium free fraction in series [3] (absence of Pluronic P85) is 0.827 ± 0.114. In addition, in series [3] (setting [5]), the equilibrium free fraction is 0.744 ± 0.031.

For `CC[C@]1(O)C[C@@H]2CN(CCc3c([nH]c4ccccc34)[C@@](C(=O)OC)(c3cc4c(cc3OC)N(C)[C@H]3[C@@](O)(C(=O)OC)[C@H](OC(C)=O)[C@]5(CC)C=CCN6CC[C@]43[C@@H]65)C2)C1` [vinblastine], the “change in cellular accumulation at Pluronic P85 concentrations above the CMC” value in series [1] and in series [2] was “significant only at 0.5% w/w” each time. In addition, the “increase in cellular accumulation compared to control” value in series [1] is 3 fold; in series [2] (0.05% w/w Pluronic P85 (maximum)), 21 fold; in series [2] (0.5% w/w Pluronic P85), 10 fold. Also, the log P (usually the decadic logarithm of the partition coefficient of the neutral form, usually between octanol and water) in series [4] is listed as 1.89.
